The values below come from ChEMBL document CHEMBL5352453, “Hit-to-lead optimization of a 2-aminobenzimidazole series as new candidates for chagas disease” (Eur J Med Chem, 2023).

SMILES strings stand for the structures.

Series [1] can be described thus: Metabolic stability in CD1 mouse liver microsomes assessed as intrinsic clearance measured upto 60 mins by LC-MS/MS analysis. The class given is ADME. As to conditions: read-out: CLH. In a few lines:
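CD1 mouse liver microsomes at 0.25 mg/mL, compound at 0.5 µM, pH 7.4, 37 °C, started with NADPH. Sampled at 0, 5, 10, 20, 30 and 60 min and quenched with acetonitrile:methanol containing tolbutamide. Measured by LC-MS/MS; CLint (k × 1000/0.25, µL/min/mg) derived by non-linear regression of % remaining over time.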
A general note: Liver microsomes are a subcellular fraction often used to study metabolism.

A short description of series [2]: Selectivity index, ratio of CC50 for cytotoxicity against human MRC5 cells to EC50 for Trypanosoma cruzi Tulahuen CL2 amastigotes expressing beta galactosidase infected in human MRC5 cells. The class given is toxicity, cell-based. The conditions noted are these: read-out: Selectivity Index. An outline of the steps:
(§1)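 T. cruzi Tulahuen CL2 β-galactosidase strain grown in MRC-5 cells (MEM, 5% heat-inactivated FCS, 37 °C, 5% CO2). MRC-5 cells (4 x 10^3/well) plus parasites (4 x 10^4/well) exposed 7 days to 4-fold dilutions from 64 µM down; final DMSO <1%. CPRG with Nonidet added, absorbance at 540 nm after 4 h. IC50 calculated against untreated-infected (100%) and non-infected (0%) controls. SI = MRC-5 CC50/IC50.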

The test system of a further series is Trypanosoma cruzi. Put plainly: Antitrypanosomal activity against Trypanosoma cruzi Tulahuen CL2 amastigotes expressing beta galactosidase infected in human MRC5 cells assessed as reduction in parasite burden using chlorophenol red beta-D-galactopyranoside as substrate and measured after 7 days by spectrophotometric analysis. It counts as functional, organism-based. As to conditions: Tulahuen CL2, MRC5, 168 h. An outline of the steps: as §1

In the case of `Cn1nccc1C(=O)Nc1nc2cc(CN3CCCC3)ccc2n1CC(F)(F)F`, in series [1], the microsomal CLint came to 23 µL/min/mg. Further, the selectivity ratio in series [2] was 2. For the same compound, in the series with Trypanosoma cruzi, the IC50 came out at 8.1 µM.

`Cc1cc(C(=O)Nc2nc3ccc(C#N)cc3n2CC(F)(F)F)nn1C`: in series [1], the microsomal CLint came to 181 µL/min/mg. Moreover, in series [2], the selectivity ratio worked out at 1. Moreover, the IC50 in the series with Trypanosoma cruzi was 64 µM.

Take `Cc1nnnn1CC(=O)Nc1nc2ccc(C#N)cc2n1CC(F)(F)F`: the microsomal CLint in series [1] was 23 µL/min/mg. Further, the selectivity ratio in series [2] was greater than 1. Besides, in the series with Trypanosoma cruzi, the IC50 was found to be 50 µM.

For the compound `CCCn1c(NS(=O)(=O)c2ccc(Br)cc2)nc2ccccc21`, the IC50 with Trypanosoma cruzi was greater than 64 µM.

Take `Cn1nccc1C(=O)Nc1nc2cc(-c3ncco3)ccc2n1CC(F)(F)F`: the microsomal CLint in series [1] worked out at 52.7 µL/min/mg. Further, in series [2], the selectivity ratio stood at 1. In the series with Trypanosoma cruzi, the IC50 worked out at 38 µM.

With `O=C(Cc1ccc(Cl)cc1)Nc1nc2ccccc2[nH]1`, the IC50 with Trypanosoma cruzi is greater than 64 µM.

With `O=C(Nc1nc2cncnc2n1CC(F)(F)F)c1cc(C(F)(F)F)n[nH]1`, the selectivity ratio in series [2] came to 4. The IC50 with Trypanosoma cruzi was 7.5 µM.

As for `Cn1ncc(C(=O)Nc2nc3ccc(C#N)cc3n2CC(F)(F)F)n1`, the selectivity ratio in series [2] turned out to be 1. In addition, in the series with Trypanosoma cruzi, the IC50 worked out at 64 µM.

Regarding `N#Cc1ccc2nc(NC(=O)c3ccccn3)n(CC(F)(F)F)c2c1`, the microsomal CLint in series [1] worked out at 236 µL/min/mg. For the same compound, in series [2], the selectivity ratio was greater than 7. Moreover, in the series with Trypanosoma cruzi, the IC50 amounted to 9.3 µM.

For `CC(C)(C)Cn1c(NC(=O)c2ccc(C(F)(F)F)nc2)nc2ccc(C#N)cc21`, in series [2], the selectivity ratio was greater than 1. In the series with Trypanosoma cruzi, the IC50 is 52 µM.

`Cn1nccc1C(=O)Nc1nc2cc(C(F)(F)F)cnc2n1CC(C)(C)C`: the microsomal CLint in series [1] came to 37 µL/min/mg. For the same compound, the selectivity ratio in series [2] turned out to be 7. The IC50 in the series with Trypanosoma cruzi was 0.57 µM.

Take `Cc1cc(C(=O)Nc2nc3ccc(C#N)cc3n2CC(F)(F)F)[nH]n1`: the selectivity ratio in series [2] was 1. In addition, the half-maximal inhibitory concentration (IC50) with Trypanosoma cruzi was found to be 36 µM.

As for `CCCn1c(NC(=O)Nc2ccc(Cl)cc2)nc2ccccc21`, in the series on Trypanosoma cruzi, the IC50 is greater than 64 µM.

Consider `CCCn1c(NC(=O)Cc2ccc(Cl)cc2)nc2cc(F)ccc21`, for which the microsomal CLint in series [1] worked out at 1510 µL/min/mg. In addition, the selectivity ratio in series [2] was greater than 70. In the series with Trypanosoma cruzi, the IC50 was found to be 0.92 µM.

`N#Cc1ccc2nc(NC(=O)c3ccnn3C3CC3)n(CC(F)(F)F)c2c1`: the selectivity ratio in series [2] came to 3. Further, the IC50 with Trypanosoma cruzi turned out to be 0.99 µM.

With `N#Cc1ccc2nc(NC(=O)c3ccc(C(F)(F)F)nc3)n(C3CC3)c2c1`, the microsomal CLint in series [1] stood at 1350 µL/min/mg. The IC50 in the series on Trypanosoma cruzi was greater than 64 µM.

As to `CCCn1c(NC(=O)Cc2ccc(Cl)cc2)nc2ccc(C#N)cc21`, the microsomal CLint in series [1] stood at 226 µL/min/mg. Besides, the selectivity ratio in series [2] is greater than 3. Also, in the series with Trypanosoma cruzi, the 50% inhibitory concentration (IC50) was 24 µM.

Regarding `CCCn1c(NC(=O)Cc2ccc(F)cc2)nc2ccc(C(=O)OC)cc21`, the microsomal CLint in series [1] turned out to be 1250 µL/min/mg. Further, the selectivity ratio in series [2] came to 35. Moreover, in the series on Trypanosoma cruzi, the IC50 was 0.53 µM.

As for `Cn1nncc1C(=O)Nc1nc2ccc(C#N)cc2n1CC(F)(F)F`, in series [2], the selectivity ratio was greater than 3. Also, the IC50 with Trypanosoma cruzi turned out to be 24 µM.

`Cn1nccc1C(=O)Nc1nc2ccc(C#N)cc2n1CC(F)(F)F`: in series [1], the microsomal CLint was determined as 20 µL/min/mg. Moreover, the selectivity ratio in series [2] was 8. Besides, in the series with Trypanosoma cruzi, the IC50 is 1.6 µM.

For the compound `CC(C)(C)Cn1c(NC(=O)c2cccnc2)nc2cc(F)c(F)cc21`, the microsomal CLint in series [1] worked out at 131 µL/min/mg. Moreover, the selectivity ratio in series [2] is greater than 80. For the same compound, the IC50 with Trypanosoma cruzi came out at 0.8 µM.

On to `N#Cc1ccc2nc(NC(=O)c3ccn(C4CC4)n3)n(CC(F)(F)F)c2c1`, for which the microsomal CLint in series [1] turned out to be 299 µL/min/mg. The selectivity ratio in series [2] is greater than 15. The IC50 in the series with Trypanosoma cruzi came to 4.3 µM.

Consider `O=C(Nc1nc2cncnc2n1CC(F)(F)F)c1ccnc(C(F)(F)F)c1`, for which the selectivity ratio in series [2] was 5. Moreover, the IC50 in the series on Trypanosoma cruzi came to 1.1 µM.

In the case of `Cn1cc(C(=O)Nc2nc3ccc(C#N)cc3n2CC(F)(F)F)cn1`, the selectivity ratio in series [2] came to 1. Besides, the IC50 in the series with Trypanosoma cruzi turned out to be 64 µM.

As to `Cn1nccc1C(=O)Nc1nc2cc(C#N)cnc2n1CC(C)(C)C`, in series [1], the microsomal CLint was determined as 31 µL/min/mg. The selectivity ratio in series [2] amounted to 5. The 50% inhibitory concentration (IC50) in the series on Trypanosoma cruzi came out at 0.5 µM.

With `O=C(Nc1nc2cc(F)ccc2n1C1CCNCC1)c1cccnc1`, the selectivity ratio in series [2] was found to be 3. Also, the IC50 with Trypanosoma cruzi is 9.2 µM.

On to `CCCn1c(NC(=O)c2cccnc2)nc2cccnc21`, for which the microsomal CLint in series [1] is 275 µL/min/mg. In addition, the selectivity ratio in series [2] was greater than 15. For the same compound, the IC50 in the series with Trypanosoma cruzi turned out to be 4.4 µM.

With `CCCn1c(NC(=O)Cc2ccc(F)cc2)nc2ccc(C(=O)N3CCCC3)cc21`, in series [2], the selectivity ratio was greater than 8. Moreover, in the series with Trypanosoma cruzi, the IC50 stood at 8.5 µM.

As to `N#Cc1ccc2nc(NC(=O)c3ccnc(C(F)(F)F)c3)n(CCF)c2c1`, in series [2], the selectivity ratio is 1. The 50% inhibitory concentration (IC50) in the series on Trypanosoma cruzi amounted to 49 µM.

In the case of `Cn1nccc1C(=O)Nc1nc2cc(CO)ccc2n1CC(F)(F)F`, in series [2], the selectivity ratio was found to be 1. Moreover, the IC50 in the series on Trypanosoma cruzi is 64 µM.

For `CCCn1ccnc1NC(=O)Cc1ccc(F)cc1`, in the series with Trypanosoma cruzi, the IC50 came to 35 µM.

As for `CCCn1c(NC(=O)c2ccc(F)cc2)nc2ccc(F)cc21`, the half-inhibitory concentration (IC50) with Trypanosoma cruzi is greater than 64 µM.

As for `CN(C)c1ccc(C(=O)Nc2nc3ccc(C#N)cc3n2CC(F)(F)F)cn1`, the selectivity ratio in series [2] was greater than 7. The IC50 with Trypanosoma cruzi came to 8.6 µM.

Regarding `O=C(Nc1nc2cncnc2n1CC(F)(F)F)c1ccc(C(F)(F)F)nc1`, the selectivity ratio in series [2] stood at 6. Also, the IC50 in the series on Trypanosoma cruzi turned out to be 0.51 µM.

Regarding `CCCn1c(NC(=O)Cc2ccc(Cl)cc2)nc2ccccc21`, the microsomal CLint in series [1] came out at 3090 µL/min/mg. In addition, the IC50 with Trypanosoma cruzi stood at 1.89 µM.

In the case of `Cn1nc(C(F)(F)F)cc1C(=O)Nc1nc2cncnc2n1CC(F)(F)F`, the selectivity ratio in series [2] amounted to 7. In addition, the IC50 in the series on Trypanosoma cruzi was 0.59 µM.

For the compound `N#Cc1ccc2nc(NC(=O)c3cnc(C(F)(F)F)nc3)n(CC(F)(F)F)c2c1`, the selectivity ratio in series [2] came out at 8. Besides, the IC50 in the series on Trypanosoma cruzi amounted to 0.24 µM.

With `COCCn1c(NC(=O)c2ccc(C(F)(F)F)nc2)nc2ccc(C#N)cc21`, in series [2], the selectivity ratio is 1. In the series with Trypanosoma cruzi, the IC50 came out at 64 µM.

Regarding `CCCn1c(NC(=O)c2ccc(C(F)(F)F)nc2)nc2cccnc21`, the selectivity ratio in series [2] came out at 15. Also, in the series with Trypanosoma cruzi, the IC50 worked out at 3.2 µM.

Take `CCCn1c(NC(=O)Cc2ccc(F)cc2)nc2ccccc21`: the IC50 in the series with Trypanosoma cruzi was determined as 2.1 µM.

Take `N#Cc1ccc2nc(NC(=O)c3cc(C(F)(F)F)nn3CC(=O)O)n(CC(F)(F)F)c2c1`: in series [2], the selectivity ratio is 1. In the series on Trypanosoma cruzi, the IC50 stood at 64 µM.

As for `CCCn1c(NCc2ccc(F)cc2)nc2cc(F)ccc21`, in the series on Trypanosoma cruzi, the IC50 was 25 µM.

Regarding `O=C(Cc1ccc(Cl)cc1)Nc1nc2ccccc2s1`, the IC50 in the series with Trypanosoma cruzi is greater than 64 µM.

Take `CCCn1c(CCNC(=O)Cc2ccc(Cl)cc2)nc2ccccc21`: the IC50 in the series with Trypanosoma cruzi was determined as 33 µM.

With `CCCn1c(NC(=O)Cc2cc(F)ccc2F)nc2ccccc21`, the half-maximal inhibitory concentration (IC50) with Trypanosoma cruzi came to 2.2 µM.

Take `N#Cc1ccc2nc(NC(=O)c3ccnc(C(F)(F)F)c3)n(CC(F)F)c2c1`: in series [2], the selectivity ratio was found to be 24. In addition, the IC50 with Trypanosoma cruzi worked out at 0.51 µM.

Regarding `Cc1ccc(C(=O)Nc2nc3ccc(C#N)cc3n2CC(F)(F)F)cn1`, the selectivity ratio in series [2] stood at 1. The IC50 in the series with Trypanosoma cruzi stood at 64 µM.

On to `CCCn1c(NC(=O)Cc2ccc(F)cc2)nc2ccc(C(=O)O)cc21`, for which the selectivity ratio in series [2] came out at 1. Further, the IC50 with Trypanosoma cruzi is greater than 64 µM.

Turning to `Cn1nccc1C(=O)Nc1nc2cc(S(C)(=O)=O)ccc2n1CC(F)(F)F`, the selectivity ratio in series [2] was 6. Further, the IC50 with Trypanosoma cruzi turned out to be 2.2 µM.

By IC50 is commonly meant the concentration needed to halve the response being measured.
